Experimental data published in ChEMBL document CHEMBL1221164, “Small molecules that delay S phase suppress a zebrafish bmyb mutant” (2005).
Activity calls are given as the source filed them. The calls are words filed in the database; no cut-off is given here.

Columns and labels:
Danio rerio [1] = organism: Danio rerio; experiment: Inhibition of B-myb-mediated mitotic deffects in zebrafish bmyb mutant crb embryos at 50 mM
In short: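 crb heterozygote intercross embryos exposed from 4 hpf to 24 hpf at 28.5 °C in E3 with 1% DMSO (aphidicolin […]; hydroxyurea 50 mM). Fixed in 4% paraformaldehyde, whole-mount stained for phospho-histone H3 (Ser10), genotyped by RFLP. pH3-positive cells counted in the tail distal to the yolk extension, or mutant phenotype scored by eye.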

Danio rerio [2] = organism: Danio rerio; experiment: Inhibition of B-myb-mediated mitotic deffects in zebrafish bmyb mutant embryo assessed as intra-Sphase and G2/M checkpoint inhibition at 10 ug/ml
In short: (§1)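 crb embryos given 2 mM caffeine or none at 4 hpf. Thirty minutes later […] aphidicolin added, then incubated overnight to 24 hpf at 28.5 °C in E3 with 1% DMSO. Mitotic accumulation read by whole-mount phospho-histone H3 staining, with pH3-positive cells counted in the tail distal to the yolk extension.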

Danio rerio [3] = organism: Danio rerio; experiment: Inhibition of B-myb-mediated mitotic deffects in zebrafish bmyb mutant embryo assessed as intra-Sphase and G2/M checkpoint inhibition in presence of 2 mM caffeine at 10 ug/ml; in short: as §1
Danio rerio [4] = organism: Danio rerio; experiment: Inhibition of B-myb-mediated mitotic deffects in zebrafish bmyb mutant crb embryos at 50 mM
Danio rerio [5] = organism: Danio rerio; experiment: Inhibition of B-myb-mediated mitotic deffects in zebrafish bmyb mutant crb embryos assessed as number of centrosomes in pH3 -positive cells at […] at 24 hrs post fertilization by pH3 and gamma tubulin staining; type: cell-based
In short: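 Centrosomes detected with a monoclonal anti-γ-tubulin antibody (1:1,000) in embryos treated overnight with […] drug.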

B-myb (Danio rerio) [6] = molecular target: T1, B-myb (Danio rerio) (UniProt Q4KMF7); experiment: Inhibition of B-myb-mediated mitotic deffects in wild-type Zebrafish assessed as suppression of cells without spindles at […] at 24 hrs post fertilization by pH3 and alpha tubulin staining
T1 sequence (whole entry): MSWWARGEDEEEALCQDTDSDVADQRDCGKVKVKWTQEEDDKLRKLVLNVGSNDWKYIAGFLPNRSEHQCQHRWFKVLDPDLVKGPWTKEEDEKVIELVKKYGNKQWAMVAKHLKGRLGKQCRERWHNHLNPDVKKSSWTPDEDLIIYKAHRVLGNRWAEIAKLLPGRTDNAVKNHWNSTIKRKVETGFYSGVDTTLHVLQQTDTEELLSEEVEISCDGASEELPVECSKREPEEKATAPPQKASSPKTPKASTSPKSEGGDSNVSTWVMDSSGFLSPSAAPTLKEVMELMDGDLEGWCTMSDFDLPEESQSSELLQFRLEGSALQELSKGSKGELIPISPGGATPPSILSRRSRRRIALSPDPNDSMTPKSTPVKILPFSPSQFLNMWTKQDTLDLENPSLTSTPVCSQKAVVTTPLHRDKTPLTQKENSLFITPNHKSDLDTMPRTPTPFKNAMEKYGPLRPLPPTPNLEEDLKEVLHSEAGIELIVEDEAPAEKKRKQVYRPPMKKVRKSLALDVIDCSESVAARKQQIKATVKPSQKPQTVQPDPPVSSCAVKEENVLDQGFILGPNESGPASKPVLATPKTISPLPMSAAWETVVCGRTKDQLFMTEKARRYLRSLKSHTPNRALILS
In short: (§2)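 Embryos treated overnight with […] drug, then double-stained for α-tubulin and pH3. Spindles counted in the body distal to the yolk ball. DAPI-stained cells with condensed chromatin counted manually in one field at the tail tip.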

Danio rerio [7] = organism: Danio rerio; experiment: Inhibition of B-myb-mediated mitotic deffects in zebrafish bmyb mutant crb embryos assessed as suppression of cells without spindles at 8 mM at 24 hrs post fertilization by pH3 and alpha tubulin staining; in short: as §2
B-myb (Danio rerio) [8] = molecular target: T1, B-myb (Danio rerio); experiment: Inhibition of B-myb-mediated mitotic deffects in wild-type zebrafish assessed as suppression of apoptosis at […] at 24 hrs post fertilization by TUNEL assay
In short: (§3)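 Embryos treated overnight (from 4 hpf) with […] drug, washed at 24 hpf. Apoptosis read by TUNEL staining at 24 hpf, and by brain opacity morphology at 30 hpf.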

Danio rerio [9] = organism: Danio rerio; experiment: Inhibition of B-myb-mediated mitotic deffects in zebrafish bmyb mutant crb embryos assessed as suppression of apoptosis at 8 mM at 24 hrs post fertilization by TUNEL assay; in short: as §3
B-myb (Danio rerio) [10] = molecular target: T1, B-myb (Danio rerio); experiment: Inhibition of B-myb mediated mitotic deffects in wild-type zebrafish assessed as suppression of polyploidy at […] at 24 hrs post fertilization […]
In short: (§4)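 Control and treated embryos, […] overnight, disaggregated and DNA content (2n/4n/8n) measured by flow cytometry. Individual-embryo FACS used a cell-suspension aliquot for genotyping.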

Danio rerio [11] = organism: Danio rerio; experiment: Inhibition of B-myb-mediated mitotic deffects in zebrafish bmyb mutant crb embryos assessed as suppression of polyploidy at 8 mM at 24 hrs post fertilization by TUNEL assay; in short: as §4
Danio rerio [12] = organism: Danio rerio; experiment: Inhibition of B-myb-mediated mitotic deffects in zebrafish bmyb mutant crb embryos
In short: (§5)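 crb heterozygote incrosses; embryos in E3 with 1% DMSO at 28.5 °C, compound added at 4 hpf and kept until 24 hpf ([…] except in dose-response). Fixed in 4% paraformaldehyde and whole-mount stained for serine-10-phosphorylated histone H3. All pH3-positive cells in the tail distal to the yolk extension counted, at least five embryos per condition. Embryos genotyped by RFLP. ED50 from dose-response.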

Danio rerio [13] = organism: Danio rerio; experiment: Inhibition of B-myb-mediated mitotic deffects in zebrafish bmyb mutant crb embryos at […]; conditions: TDE = time-dependent effect; in short: as §5
B-myb (Danio rerio) [14] = molecular target: T1, B-myb (Danio rerio); experiment: Inhibition of B-myb-mediated mitotic deffects in wild-type zebrafish assessed as number of centrosomes in pH3 -positive cells at […] at 24 hrs post fertilization by pH3 and […] staining; type: cell-based
Danio rerio [15] = organism: Danio rerio; experiment: Inhibition of B-myb-mediated mitotic deffects in zebrafish bmyb mutant crb embryos assessed as reduction in abnormalities in mitotic spindle by pH3 and alpha tubulin staining; conditions: concentration not given here; in short: as §2
Danio rerio [16] = organism: Danio rerio; experiment: Inhibition of B-myb-mediated mitotic deffects in zebrafish bmyb mutant crb embryos assessed as prometaphase arrest at 10 uM by pH3 and alpha tubulin staining
B-myb (Danio rerio) [17] = molecular target: T1, B-myb (Danio rerio); experiment: Inhibition of B-myb-mediated mitotic deffects in wild-type zebrafish embryo assessed as accumulation of cells in early S phase at […] at 24 hrs post fertilization for 6 hrs by flow cytometry
In short: (§6)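 Wild-type embryos exposed 24–30 hpf (6 h at 28.5 °C) to […] drug. Embryos disaggregated, immunostained for pH3 and DNA content measured by flow cytometry (G1/S/G2M fractions). For S-phase confirmation, embryos labelled with BrdU and incorporation read by whole-mount immunostaining and FACS.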

B-myb (Danio rerio) [18] = molecular target: T1, B-myb (Danio rerio); experiment: Inhibition of B-myb-mediated mitotic deffects in wild-type zebrafish embryo assessed as accumulation of cells in early S phase at […] at 24 hrs post fertilization for 6 hrs by flow cytometry in presence of 10 mM BrdU; in short: as §6
Danio rerio [19] = organism: Danio rerio; experiment: Inhibition of B-myb-mediated mitotic deffects in zebrafish bmyb mutant crb embryos assessed as increase in cyclin B1 mRNA expression
In short: (§7)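 Wild-type and crb embryos treated with […] drug, then whole-mount in situ hybridization for cyclin B1.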

B-myb (Danio rerio) [20] = molecular target: T1, B-myb (Danio rerio); experiment: Inhibition of B-myb-mediated mitotic deffects in wild-type zebrafish assessed as increase in cyclin B1 mRNA expression; in short: as §7
[21] = Induction of S to M phase cell cycle progression in zebrafish bmyb mutant embryo cells assessed as Brdu incorporation; type: functional, Danio rerio
Danio rerio [22] = organism: Danio rerio; experiment: Inhibition of B-myb-mediated mitotic deffects in zebrafish bmyb mutant embryo assessed as increase in mitotic cells with condensed chromatin at 10 uM by pH3 and alpha tubulin staining; type: cell-based

SMILES: C[C@@]1(CO)[C@H](O)CC[C@@]2(C)[C@H]1CC[C@H]1C[C@@H]3C[C@@]12CC[C@]3(O)CO
- inhibition (Danio rerio [1]): Active
- inhibition (Danio rerio [2]): Active
- inhibition (Danio rerio [3]): Active
- inhibition (Danio rerio [4]): Active

SMILES: NC(=O)NO
- inhibition (Danio rerio [1]): Active
- inhibition (Danio rerio [4]): Active

SMILES: O=C(Nc1ncccc1O)C12CC3CC(CC(C3)C1)C2 [PERSYNTHAMIDE]
- inhibition (Danio rerio [5]): Active
- inhibition (B-myb (Danio rerio) [6]): Active
- inhibition (Danio rerio [7]): Active
- inhibition (B-myb (Danio rerio) [8]): Active
- inhibition (Danio rerio [9]): Active
- inhibition (B-myb (Danio rerio) [10]): Active
- inhibition (Danio rerio [11]): Active
- ED50 (Danio rerio [12]): 5 µM
- inhibition (Danio rerio [13]): tde
- inhibition (B-myb (Danio rerio) [14]): Active
- inhibition (Danio rerio [15]): 55%
- inhibition (Danio rerio [16]): Active
- inhibition (B-myb (Danio rerio) [17]): Active
- inhibition (B-myb (Danio rerio) [18]): Active
- inhibition (Danio rerio [19]): Active
- inhibition (B-myb (Danio rerio) [20]): Active
- Activity [21]: 60%
- fold change (FC) (Danio rerio [22]): 4
